test system: Rattus norvegicus; experiment: Inhibition of phospholipids level in triton treated Charles Foster rat at 100 mg/kg, po; format: functional; details: not given
How it was run: (§1)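 Male Charles Foster rats (200–225 g) were used, six per group. They received Triton WR-1339 200 mg/kg i.p. together with oral compound at 100 mg/kg in 2% aqueous gum acacia, over 18 h; vehicle controls were included. Rats were then fasted overnight and bled retro-orbitally. Serum total cholesterol, phospholipids and triglyceride were assayed.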

Compound	inhibition in vivo at 100 mg/kg
CCOC(=O)CN(CCCOc1ccc2ccccc2c1)c1ccc(OC)cc1	26%
COc1cccc(CNCCCOc2ccc3ccccc3c2)c1	22%
COc1ccc(N(CCCOc2ccc3ccccc3c2)CC(=O)O)cc1	16.9%
COc1ccc(N(C)CCCOc2ccc3ccccc3c2)cc1	19%
CCCCN(CCCOc1ccc2ccccc2c1)c1ccc(OC)cc1	25%

test system: Rattus norvegicus; experiment: Antidiabetic activity in streptozotocin-induced diabetic albino Sprague-Dawley rat model assessed as decrease in blood glucose level at 100 mg/kg, po; format: functional; details: not given
How it was run: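 Overnight-fasted rats received streptozotocin 60 mg/kg i.p. in 100 mM citrate buffer, pH 4.5. After 48 h, animals with glucometer glucose of 200–400 mg/dl were grouped (n=6). Sample in 1% gum acacia was given orally at 100 mg/kg; controls received vehicle.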

Compound	inhibition in vivo at 100 mg/kg
CCOC(=O)CN(CCCOc1ccc2ccccc2c1)c1ccc(OC)cc1	6.9%

test system: Syrian golden hamster; experiment: Inhibition of triglyceride level in Syrian golden hamster at 300 umol/kg after 10 days; format: functional; details: Mesocricetus auratus, 240 h

Compound	inhibition in vivo at 300 µmol/kg
CCOC(=O)CN(CCCOc1ccc2ccccc2c1)c1ccc(OC)cc1	68%
COc1ccc(N(CCCOc2ccc3ccccc3c2)CC(=O)O)cc1	44%

test system: Rattus norvegicus; experiment: Antidiabetic activity in glucose loaded albino Sprague-Dawley rat model assessed as decrease in blood glucose level at 100 mg/kg, po; format: functional; details: not given
How it was run: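 Rats in groups of five were bled at baseline, then gavaged with test sample at 100 mg/kg. A glucose load of 2 g/kg was given 30 min later. Blood was collected at 30, 60, 90 and 120 min.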

Compound	inhibition in vivo at 100 mg/kg
CCOC(=O)CN(CCCOc1ccc2ccccc2c1)c1ccc(OC)cc1	25.9%
COc1cccc(CNCCCOc2ccc3ccccc3c2)c1	1.23%
COc1ccc(N(CCCOc2ccc3ccccc3c2)CC(=O)O)cc1	15.5%
COc1ccc(N(C)CCCOc2ccc3ccccc3c2)cc1	8.2%
CCCCN(CCCOc1ccc2ccccc2c1)c1ccc(OC)cc1	13.5%

test system: Syrian golden hamster; experiment: Inhibition of free fatty acids level in Syrian golden hamster at 300 umol/kg after 10 days; format: functional; details: Mesocricetus auratus, 240 h

Compound	inhibition in vivo at 300 µmol/kg
CCOC(=O)CN(CCCOc1ccc2ccccc2c1)c1ccc(OC)cc1	48%

test system: Syrian golden hamster; experiment: Inhibition of glucose level in Syrian golden hamster at 300 umol/kg after 10 days; format: functional; details: Mesocricetus auratus, 240 h

Compound	inhibition in vivo at 300 µmol/kg
CCOC(=O)CN(CCCOc1ccc2ccccc2c1)c1ccc(OC)cc1	34%
COc1ccc(N(CCCOc2ccc3ccccc3c2)CC(=O)O)cc1	22%

test system: Rattus norvegicus; experiment: Antidiabetic activity in sucrose loaded albino Sprague-Dawley rat model assessed as decrease in blood glucose level at 100 mg/kg, po; format: functional; details: not given
How it was run: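 Male Sprague–Dawley rats were fasted overnight and used in groups of five. Baseline blood was taken, then test sample was gavaged at 100 mg/kg. A sucrose load of […] followed 30 min later.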

Compound	inhibition in vivo at 100 mg/kg
CCOC(=O)CN(CCCOc1ccc2ccccc2c1)c1ccc(OC)cc1	45.4%
COc1cccc(CNCCCOc2ccc3ccccc3c2)c1	8.3%
COc1ccc(N(CCCOc2ccc3ccccc3c2)CC(=O)O)cc1	21.5%
COc1ccc(N(C)CCCOc2ccc3ccccc3c2)cc1	14.5%
CCCCN(CCCOc1ccc2ccccc2c1)c1ccc(OC)cc1	4.4%

test system: Mus musculus; experiment: Antidiabetic activity in db/db mouse at 100 mg/kg after 24 hrs on day 3; format: functional; details: not given

Compound	inhibition in vivo at 100 mg/kg
CCOC(=O)CN(CCCOc1ccc2ccccc2c1)c1ccc(OC)cc1	15.4%

test system: Mus musculus; experiment: Antidiabetic activity in db/db mouse at 100 mg/kg after 5 hrs on day 3; format: functional; details: not given

Compound	inhibition in vivo at 100 mg/kg
CCOC(=O)CN(CCCOc1ccc2ccccc2c1)c1ccc(OC)cc1	12%

test system: Rattus norvegicus; experiment: Antidiabetic activity in sucrose challenged streptozotocin-induced diabetic albino Sprague-Dawley rat model assessed as decrease in blood glucose level at 100 mg/kg, po; format: functional; details: not given
How it was run: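 Diabetes was induced in overnight-fasted rats with streptozotocin 60 mg/kg i.p. in 100 mM citrate buffer, pH 4.5. Rats with glucose of 150–250 mg/dl at 48 h were selected. A sucrose load of 2.5 g/kg was given 30 min after oral dosing. Glucose was measured at 30–300 min and 24 h. Food was withheld, water allowed.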

Compound	inhibition in vivo at 100 mg/kg
CCOC(=O)CN(CCCOc1ccc2ccccc2c1)c1ccc(OC)cc1	5.6%

test system: Syrian golden hamster; experiment: Inhibition of glycerol level in Syrian golden hamster at 300 umol/kg after 10 days; format: functional; details: Mesocricetus auratus, 240 h

Compound	inhibition in vivo at 300 µmol/kg
CCOC(=O)CN(CCCOc1ccc2ccccc2c1)c1ccc(OC)cc1	7.3%
COc1ccc(N(CCCOc2ccc3ccccc3c2)CC(=O)O)cc1	23%

test system: Rattus norvegicus; experiment: Inhibition of cholesterol level in triton treated Charles Foster rat at 100 mg/kg, po; format: functional; details: not given; how it was run: as §1

Compound	inhibition in vivo at 100 mg/kg
CCOC(=O)CN(CCCOc1ccc2ccccc2c1)c1ccc(OC)cc1	21.2%
COc1cccc(CNCCCOc2ccc3ccccc3c2)c1	14%
COc1ccc(N(CCCOc2ccc3ccccc3c2)CC(=O)O)cc1	23.8%
COc1ccc(N(C)CCCOc2ccc3ccccc3c2)cc1	11%
CCCCN(CCCOc1ccc2ccccc2c1)c1ccc(OC)cc1	15%

test system: Syrian golden hamster; experiment: Inhibition of cholesterol level in Syrian golden hamster at 300 umol/kg after 10 days; format: functional; details: Mesocricetus auratus, 240 h

Compound	inhibition in vivo at 300 µmol/kg
CCOC(=O)CN(CCCOc1ccc2ccccc2c1)c1ccc(OC)cc1	22%
COc1ccc(N(CCCOc2ccc3ccccc3c2)CC(=O)O)cc1	21%

test system: Syrian golden hamster; experiment: Inhibition of HDL level in Syrian golden hamster at 300 umol/kg after 10 days; format: functional; details: Mesocricetus auratus, 240 h

Compound	inhibition in vivo at 300 µmol/kg
CCOC(=O)CN(CCCOc1ccc2ccccc2c1)c1ccc(OC)cc1	16%
COc1ccc(N(CCCOc2ccc3ccccc3c2)CC(=O)O)cc1	11%

test system: Rattus norvegicus; experiment: Inhibition of triglyceride level in triton treated Charles Foster rat at 100 mg/kg, po; format: functional; details: not given; how it was run: as §1

Compound	inhibition in vivo at 100 mg/kg
CCOC(=O)CN(CCCOc1ccc2ccccc2c1)c1ccc(OC)cc1	15%
COc1cccc(CNCCCOc2ccc3ccccc3c2)c1	22%
COc1ccc(N(CCCOc2ccc3ccccc3c2)CC(=O)O)cc1	13%
COc1ccc(N(C)CCCOc2ccc3ccccc3c2)cc1	15%
CCCCN(CCCOc1ccc2ccccc2c1)c1ccc(OC)cc1	17%

target: T1, Peroxisome proliferator-activated receptor delta (Homo sapiens) (UniProt Q03181); experiment: Inhibition of PPARdelta at 3 uM; details: not given
T1 sequence (whole entry): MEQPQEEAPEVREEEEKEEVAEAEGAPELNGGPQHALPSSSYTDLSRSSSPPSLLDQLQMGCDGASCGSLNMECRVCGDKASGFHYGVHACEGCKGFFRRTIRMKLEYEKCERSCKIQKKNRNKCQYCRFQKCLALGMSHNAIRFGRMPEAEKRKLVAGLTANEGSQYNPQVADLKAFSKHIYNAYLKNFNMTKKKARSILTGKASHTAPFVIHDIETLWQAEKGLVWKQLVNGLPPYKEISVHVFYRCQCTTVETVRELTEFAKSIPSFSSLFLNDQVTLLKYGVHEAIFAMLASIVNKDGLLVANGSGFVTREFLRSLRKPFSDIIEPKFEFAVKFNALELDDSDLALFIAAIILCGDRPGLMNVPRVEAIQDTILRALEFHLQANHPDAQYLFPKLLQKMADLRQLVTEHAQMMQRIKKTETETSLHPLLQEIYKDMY

Compound	inhibition
CCOC(=O)CN(CCCOc1ccc2ccccc2c1)c1ccc(OC)cc1	29.6%
COc1ccc(N(CCCOc2ccc3ccccc3c2)CC(=O)O)cc1	20.2%

Second part, the molecule after the results:

inhibition	Compound
19.3%	COc1ccc(N(C)CCCOc2ccc3ccccc3c2)cc1
8.4%	CCCCN(CCCOc1ccc2ccccc2c1)c1ccc(OC)cc1

target: T2, Peroxisome proliferator-activated receptor gamma (Homo sapiens, UniProt P37231); experiment: Binding affinity at PPARgamma; details: not given
T2 sequence (P37231 whole entry): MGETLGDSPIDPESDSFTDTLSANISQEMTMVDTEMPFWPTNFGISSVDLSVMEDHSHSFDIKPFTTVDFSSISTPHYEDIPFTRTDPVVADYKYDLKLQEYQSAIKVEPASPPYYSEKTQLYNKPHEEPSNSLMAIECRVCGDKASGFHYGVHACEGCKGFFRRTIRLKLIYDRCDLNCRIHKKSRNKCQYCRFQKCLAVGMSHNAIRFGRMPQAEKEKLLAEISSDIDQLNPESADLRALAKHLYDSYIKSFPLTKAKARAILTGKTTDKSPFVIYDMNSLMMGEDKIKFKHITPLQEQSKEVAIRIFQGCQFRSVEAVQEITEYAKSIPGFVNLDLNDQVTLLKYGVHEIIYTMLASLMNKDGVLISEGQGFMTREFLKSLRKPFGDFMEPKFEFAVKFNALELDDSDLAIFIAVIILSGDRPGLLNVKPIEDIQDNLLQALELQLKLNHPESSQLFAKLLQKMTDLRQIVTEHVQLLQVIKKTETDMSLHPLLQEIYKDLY

EC50	Compound
4.8 µM	CCOC(=O)CN(CCCOc1ccc2ccccc2c1)c1ccc(OC)cc1

target: T3, Peroxisome proliferator-activated receptor alpha (Homo sapiens) (UniProt Q07869); experiment: Inhibition of PPARalpha at 50 uM; details: not given
T3 sequence (whole entry): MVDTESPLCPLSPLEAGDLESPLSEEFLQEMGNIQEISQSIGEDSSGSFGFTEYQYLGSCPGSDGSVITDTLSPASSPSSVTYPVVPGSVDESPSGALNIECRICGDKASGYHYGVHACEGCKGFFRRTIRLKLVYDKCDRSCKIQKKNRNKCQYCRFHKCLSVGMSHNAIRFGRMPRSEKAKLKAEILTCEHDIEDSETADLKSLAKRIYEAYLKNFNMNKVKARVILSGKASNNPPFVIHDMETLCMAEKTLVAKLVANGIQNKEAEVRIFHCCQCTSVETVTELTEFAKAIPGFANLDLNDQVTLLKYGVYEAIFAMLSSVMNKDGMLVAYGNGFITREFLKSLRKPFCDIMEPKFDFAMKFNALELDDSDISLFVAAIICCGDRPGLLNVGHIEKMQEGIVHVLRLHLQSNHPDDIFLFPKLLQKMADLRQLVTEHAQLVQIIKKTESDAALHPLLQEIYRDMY

Compound	inhibition
CCOC(=O)CN(CCCOc1ccc2ccccc2c1)c1ccc(OC)cc1	33.5%
COc1ccc(N(CCCOc2ccc3ccccc3c2)CC(=O)O)cc1	25.4%

The next lines start with the values.

inhibition	Compound
22.5%	COc1ccc(N(C)CCCOc2ccc3ccccc3c2)cc1
8.5%	CCCCN(CCCOc1ccc2ccccc2c1)c1ccc(OC)cc1
